Measured values published in ChEMBL document CHEMBL4673340 (J Med Chem, 2020).

Key:
MDA-MB-436 = test: Antitumor activity against human MDA-MB-436 cells xenografted in BALB/c nude mouse assessed as inhibition of tumor growth at 1.6 to […], po BID for 28 days followed by treatment was interruption and monitored for additional 2 months; assay type: functional, organism-based; details: dose lower […], dose upper […], time 28.0 day
[1] = Drug level in C57BL/6 mouse brain at 10 mg/kg, po after 2 hrs; assay type: ADME, organism-based; details: read-out: Drug uptake
Summary of the method: (§1)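 C57BL/6 mice (n=3) dosed orally at 10 mg/kg in 0.5% MC. Plasma and brain are sampled at 1, 2 and 4 h. Brain is homogenized in 3 volumes of saline, then acetonitrile protein precipitation; plasma is likewise precipitated. Both are analysed by LC–MS/MS and reported as means.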

[2] = Drug level in C57BL/6 mouse plasma at 10 mg/kg, po after 1 hrs; assay type: ADME, organism-based; summary of the method: as §1
[3] = Half life in Beagle dog at 2 mg/kg, po by LC-MS/MS analysis; assay type: ADME, organism-based, Canis lupus familiaris; details: in vivo
Summary of the method: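 Three Beagle dogs; iv dose 1 mg/kg in 25% DMA in water; oral dose 2 mg/kg in 0.5% CMC-Na. Plasma drug concentrations are measured by LC–MS/MS. Values are the mean of three dogs.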

[4] = AUC (0 to infinity) in ICR mouse at 10 mg/kg, po by LC-MS/MS analysis; assay type: ADME, organism-based; parameters: time infinity, route oral, dose 10 mg/kg; details: in vivo
Summary of the method: (§2)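 Male/female unspecified ICR mice, n=3 per route. Intravenous 1 mg/kg in 5% DMA in water; oral 10 mg/kg in 0.5% MC. Plasma is processed by protein precipitation and analysed by LC–MS/MS using an acetonitrile/0.1% formic acid gradient. Values are means of the three animals.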

[5] = Clearance in ICR mouse at 1 mg/kg, iv by LC-MS/MS analysis; assay type: ADME, organism-based; details: in vivo; summary of the method: as §2
[6] = Antiproliferation activity against human UWB1289 cells expressing BRCA1 mutant incubated for 7 days by CellTiter-Glo luminescent cell viability assay; assay type: functional, cell-based; details: UWB1289, 168 h
Summary of the method: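 Seeding density is set per line for log growth over 7 days. Cells attach 16 h, then are treated in duplicate with a 10-point dilution series for 7 days. CellTiter-Glo luminescence (ATP) is read, and viability is expressed relative to mock-treated control. EC50 is the mean of three independent experiments run in triplicate.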

Cytochrome P450 3A4 = Cytochrome P450 3A4 (Homo sapiens, UniProt P08684); test: Inhibition of CYP3A4 (unknown origin); assay type: ADME
Cytochrome P450 3A4, sequence (P08684 whole entry): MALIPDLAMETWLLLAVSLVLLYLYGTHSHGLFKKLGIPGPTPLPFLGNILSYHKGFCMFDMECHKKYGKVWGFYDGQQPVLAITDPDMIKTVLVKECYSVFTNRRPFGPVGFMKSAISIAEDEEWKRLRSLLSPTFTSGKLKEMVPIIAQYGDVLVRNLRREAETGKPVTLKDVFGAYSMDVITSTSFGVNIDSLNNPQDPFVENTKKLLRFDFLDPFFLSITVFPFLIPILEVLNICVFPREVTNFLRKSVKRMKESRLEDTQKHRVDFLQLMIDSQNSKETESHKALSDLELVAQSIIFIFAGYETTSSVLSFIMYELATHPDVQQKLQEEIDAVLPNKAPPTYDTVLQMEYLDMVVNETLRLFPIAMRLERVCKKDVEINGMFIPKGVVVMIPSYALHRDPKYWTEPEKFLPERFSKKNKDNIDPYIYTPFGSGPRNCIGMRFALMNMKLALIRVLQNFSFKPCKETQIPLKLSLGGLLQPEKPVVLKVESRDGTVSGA

Cytochrome P450 2D6 = Cytochrome P450 2D6 (Homo sapiens, UniProt P10635); test: Inhibition of CYP2D6 (unknown origin); assay type: ADME
Cytochrome P450 2D6, sequence (P10635 whole entry): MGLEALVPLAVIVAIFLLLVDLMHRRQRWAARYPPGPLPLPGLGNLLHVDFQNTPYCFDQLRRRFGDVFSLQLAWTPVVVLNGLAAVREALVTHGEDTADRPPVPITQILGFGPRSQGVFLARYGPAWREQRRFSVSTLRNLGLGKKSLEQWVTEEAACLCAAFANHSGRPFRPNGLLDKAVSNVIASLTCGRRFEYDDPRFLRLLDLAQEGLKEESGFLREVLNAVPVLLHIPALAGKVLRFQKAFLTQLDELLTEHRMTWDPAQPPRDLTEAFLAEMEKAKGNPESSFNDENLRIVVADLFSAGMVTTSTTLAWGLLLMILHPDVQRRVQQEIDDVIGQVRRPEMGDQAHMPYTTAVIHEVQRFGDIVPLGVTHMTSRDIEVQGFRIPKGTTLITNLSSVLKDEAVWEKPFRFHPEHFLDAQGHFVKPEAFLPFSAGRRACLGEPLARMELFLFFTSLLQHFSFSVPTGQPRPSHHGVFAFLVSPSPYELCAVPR

[7] = biological target: Protein mono-ADP-ribosyltransferase PARP6 (Homo sapiens, UniProt Q2NL67); test: Inhibition of PARP-6 (unknown origin) pre-incubated for 30 mins before addition of activated DNA and NAD by chemiluminescent assay
Protein mono-ADP-ribosyltransferase PARP6, sequence (Q2NL67 whole entry, canonical isoform): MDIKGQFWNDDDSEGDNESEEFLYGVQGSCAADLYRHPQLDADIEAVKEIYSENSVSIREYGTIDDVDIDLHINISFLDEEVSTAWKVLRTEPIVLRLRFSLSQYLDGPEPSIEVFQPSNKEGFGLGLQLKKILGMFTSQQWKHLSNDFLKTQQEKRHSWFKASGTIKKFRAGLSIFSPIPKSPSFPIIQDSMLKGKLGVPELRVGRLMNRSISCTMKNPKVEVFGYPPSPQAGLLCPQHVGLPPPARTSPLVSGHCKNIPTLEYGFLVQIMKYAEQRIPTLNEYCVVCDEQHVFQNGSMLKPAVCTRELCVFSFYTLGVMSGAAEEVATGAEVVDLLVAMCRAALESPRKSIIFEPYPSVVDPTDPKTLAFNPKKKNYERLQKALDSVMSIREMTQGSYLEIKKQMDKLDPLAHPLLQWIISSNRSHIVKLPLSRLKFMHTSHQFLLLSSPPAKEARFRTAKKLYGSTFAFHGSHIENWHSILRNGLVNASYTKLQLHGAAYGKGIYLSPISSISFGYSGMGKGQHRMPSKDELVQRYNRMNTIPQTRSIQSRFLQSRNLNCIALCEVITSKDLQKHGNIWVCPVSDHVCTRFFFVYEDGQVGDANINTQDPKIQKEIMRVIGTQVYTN
Summary of the method: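 Chemiluminescent kit assay. Histone-coated wells were incubated for 30 min with the PARP isoform and increasing inhibitor concentrations. A substrate mix of NAD plus biotinylated NAD with activated DNA was then added. The biotinylated PARylation product was read with streptavidin-HRP and HRP substrate. IC50 was taken from residual enzyme activity across the concentration series.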

[8] = Cmax in Sprague-Dawley rat at 5 mg/kg, po by LC-MS/MS analysis; details: in vivo
[9] = Half life in Sprague-Dawley rat at 5 mg/kg, po by LC-MS/MS analysis; details: in vivo
[10] = AUC ( 0 to infinity) in Sprague-Dawley rat at 5 mg/kg, po by LC-MS/MS analysis; details: in vivo

In the case of C[C@]12CCCN1CC1=NNC(=O)c3cc(F)cc4[nH]c2c1c34 [PAMIPARIB], the TGI (MDA-MB-436) is reported as “Dose-dependent effect”, the concentration at 2 h [1] is reported as 252 ng/g and the concentration at 1 h [2] is reported as 3530 ng/mL. It also gave a half-life [3] of 3.62 h, an AUC [4] of 5521 ng·h/mL and a CL [5] of 29.9 mL/min/kg. It also gave an EC50 [6] of 0.0538 µM, an IC50 (Cytochrome P450 3A4) of over 10 µM and an IC50 (Cytochrome P450 2D6) of over 10 µM. The IC50 [7] was over 100 µM, the Cmax [8] was 861 ng/mL and the half-life [9] was 5.5 h. For the same compound, the AUC(0-inf) [10] was 3470 ng·h/mL.
